The list is not random: actives were taken first. Their share in the collection is about 1.5%.
core dimer inh = HCV core protein dimerization inhibition; TR-FRET GST/Flag-core106 dimerization, 1536-well; inhibition, % at 5 µM; hit rate 0.33% among 300,000; AID 1899;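 active = inhibition above the mean of all tested compounds plus 3 SD, set per screening campaign, cut at about 45% in these data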
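Material: GST/Flag-tagged HCV core106 proteins. Incubation: 4 h, 22.5 °C incubation. Read-out basis: inhibition (%) from 671 over 617 nm ratio. Measured by: TR-FRET, excitation 340 nm, emission 617 and 671 nm.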
FID counter = displaces DNA intercalator in HCV helicase counter-screen | DNA fluorescent intercalator displacement, fluorescence | inhibition, % at 7.9 µM | hit rate 0.17% among 290,000; in the data active = inhibition above about 37%;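 note: higher means more ethidium bromide displaced from hairpin DNA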
NRP1-CendR mod = alters CendR peptide binding to human NRP-1; inhibition, % at 25 µM; O14786; hit rate 0.85% among 360,000; FAM-RPARPAR peptide binding to NRP-1, fluorescence polarization; AID 602438;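 active = inhibition or corrected inhibition above about 18%, plus a signal ratio from 0.5 to 1.5, limit read from the data, passing the limit was not always enough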
Target sequence (O14786 whole entry, looked up): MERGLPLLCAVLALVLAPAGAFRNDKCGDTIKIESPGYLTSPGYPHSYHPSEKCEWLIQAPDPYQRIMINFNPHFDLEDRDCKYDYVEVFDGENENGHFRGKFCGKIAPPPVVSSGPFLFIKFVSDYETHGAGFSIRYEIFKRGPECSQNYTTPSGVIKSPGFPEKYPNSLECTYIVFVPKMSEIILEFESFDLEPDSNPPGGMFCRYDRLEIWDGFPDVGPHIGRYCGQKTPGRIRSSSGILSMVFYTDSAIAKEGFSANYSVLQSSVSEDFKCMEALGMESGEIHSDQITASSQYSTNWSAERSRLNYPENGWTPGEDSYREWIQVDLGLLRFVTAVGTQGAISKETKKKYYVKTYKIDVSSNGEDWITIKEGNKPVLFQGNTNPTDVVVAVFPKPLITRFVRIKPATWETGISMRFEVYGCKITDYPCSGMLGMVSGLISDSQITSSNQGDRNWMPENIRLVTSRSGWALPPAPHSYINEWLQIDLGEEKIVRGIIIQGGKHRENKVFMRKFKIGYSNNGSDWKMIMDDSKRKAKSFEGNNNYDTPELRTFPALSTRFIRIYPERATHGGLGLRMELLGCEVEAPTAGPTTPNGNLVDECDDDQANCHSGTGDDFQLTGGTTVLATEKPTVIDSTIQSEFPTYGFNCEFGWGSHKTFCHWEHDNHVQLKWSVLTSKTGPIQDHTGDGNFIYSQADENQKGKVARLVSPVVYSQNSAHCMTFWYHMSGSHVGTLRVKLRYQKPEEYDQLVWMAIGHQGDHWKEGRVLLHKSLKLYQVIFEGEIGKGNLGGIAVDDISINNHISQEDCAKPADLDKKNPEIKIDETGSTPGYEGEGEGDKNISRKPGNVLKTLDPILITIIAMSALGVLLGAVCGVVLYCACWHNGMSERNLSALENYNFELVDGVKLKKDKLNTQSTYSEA
MEX-5 binding = C. elegans MEX-5 TCR-2 RNA binding activity | hit rate 0.38% among 300,000 | MEX-5/FITC-TCR2 RNA binding, fluorescence polarization; stronger effect = lower value | activity score (negative = inhibition of binding), % at 10 µM | Q9XUB2;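 active = inhibition past about -25% in most replicates, and total fluorescence under double the plate's negative control median, limit read from the data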
A number is an active result; 0 = inactive; - = not tested or not shown.

SMILES	core dimer inh	FID counter	NRP1-CendR mod	MEX-5 binding
Cn1nc(C(C)(C)C)cc1N1C(=O)CCC1(C)C(=O)NC1CCCCC1 (stereo unspecified)	-	-	0	-
COCCN(C(=O)c1ccc(C)c(S(=O)(=O)N2CCOCC2)c1)c1c(N)n(CC(C)C)c(=O)[nH]c1=O	-	-	29	-
COc1ccc(NC(=O)C2C(=O)NC3(C)CC2c2ccccc2O3)cc1 (stereo unspecified)	0	0	33	0
COC(=O)c1ccn(CSc2cc(Cl)ccc2Cl)n1	-	-	0	-
CC(C)C(C(=O)O)N1C(=O)/C(=C/C=C/c2ccco2)SC1=S (stereo unspecified)	57.2	0	0	-35.1
O=C(NCc1ccccc1)c1cccc(NC(=O)c2ccccc2)c1	-	-	0	-
COc1ccc(OC)c(N=Cc2c(O)c3ccccc3oc2=O)c1	0	0	0	-29
COC(=O)/C=c1/s/c(=C(/C#N)C(=O)N2CCOCC2)n(-c2ccccc2)c1=O	0	0	0	0
CC(C)(C=O)Cc1cc(C(C)(C)C)c(O)c(C(C)(C)C)c1	0	-	0	-
CCCCc1cc(=O)oc2c(CN3CCCC3)c(O)ccc12	0	0	0	0
COc1ccc(CNS(=O)(=O)c2ccc(C)cc2)cc1	0	-	28.4	0
COc1ccc(-c2noc(-c3ccccc3C(=O)N3CCOCC3)n2)cc1	0	0	26	0
Cc1c(Cl)cnc(NC(=O)COC(=O)[C@H](C)NC(=O)c2ccccc2)c1Cl	-	-	26	-
COc1ccc(-c2cc(N)n(S(=O)(=O)c3c(F)c(F)c(F)c(F)c3F)n2)cc1OC	0	0	25.5	0
CC1(C(=O)NS(=O)(=O)Cc2ccccc2C(F)(F)F)CCN1C(=O)Cc1ccsc1 (stereo unspecified)	-	-	0	-
COc1ccc(NC(=O)N(C)C[C@@H]2Oc3ccc(NC(=O)NC(C)C)cc3CC(=O)N([C@H](C)CO)C[C@@H]2C)cc1	-	-	0	-
Cn1nc(C(C)(C)C)cc1N1C(=O)CCC1(C)C(=O)Nc1ccc2ccccc2c1 (stereo unspecified)	-	-	24	-
O=C1c2ccccc2NC(c2ccco2)N1/N=C/c1ccco1 (stereo unspecified)	0	0	18	0
COc1ccc(N2C(=O)/C(=C\c3ccco3)N=C2SCC(=O)NC(C)(C)C)cc1Cl	0	0	0	0
CC(O)(c1cccc(F)c1)c1nc(/C=C/c2ccccc2)cs1 (stereo unspecified)	-	-	0	-
COc1cc(C(N)=O)cc(Br)c1OC	0	0	25	0
Cc1cccc(C)c1NC(=O)CN1CCN(C(=O)c2ccc(OCc3cn4ccccc4n3)cc2)CC1	-	-	30	-
CC(C)(C)OC(=O)NCc1ccc(CNC(=O)c2nc[nH]c2C(=O)N2CCN(c3ccccc3)CC2)cc1	-	-	0	-
COc1ccc(N2CCN(C(=O)c3ccc(Br)cc3)CC2)c([N+](=O)[O-])c1	0	0	16	0
CCOC(=O)[C@]12CCCC=C1N(CCc1ccc(OC)c(OC)c1)C(=O)[C@H](CC(=O)NCCc1ccccc1OC)C2	-	-	0	-
SMILES	core dimer inh	FID counter	NRP1-CendR mod	MEX-5 binding
Cc1ccc2nc(/C(C#N)=C\c3ccc(Oc4ccc(C(F)(F)F)cc4[N+](=O)[O-])cc3)[nH]c2c1	0	0	0	0
COc1ccc([C@H]2Cc3cccc(O)c3C(=O)O2)cc1O	-	-	31	-
Nc1nc(SCc2ccccc2Cl)c2ncn(C3OC(CO)C(O)C3O)c2n1 (stereo unspecified)	-	-	0	-
Cc1ccccc1-c1cc(C(=O)NCc2cccc(Br)c2)n(CC2CC(c3cccnc3)=NO2)n1 (stereo unspecified)	-	-	24.0	-
COc1cccc(C(O)c2nc(-c3cccc(C#N)c3)cs2)c1 (stereo unspecified)	-	-	0	-
Cc1ccc(/C=C2\Oc3c(ccc(O)c3CN3CCN(CCO)CC3)C2=O)cc1	0	0	0	-32
Nc1nc(=O)n(C2CCC(CO)O2)cc1F (stereo unspecified)	-	-	0	-
C=C1CCN([C@@H](Cc2ccccc2)C(=O)O)S(=O)(=O)c2ccccc21	0	-	0	0
COC(=O)[C@]12CCCCC=C1N(Cc1cccc3ccccc13)C(=O)[C@H](CC(=O)N1CCN(C(=O)C3CC3)CC1)C2	-	-	0	-
COc1ccccc1NS(=O)(=O)c1cc(NC(=O)c2ccc3c(c2)OCCO3)ccc1C	0	0	29.8	0
CC(C)n1c(NCc2ccc(N(C)C)cc2)nc2ccccc21	0	0	29.4	0
Cc1ccc(-c2nc(CS(=O)(=O)CC(=O)NCCCN(Cc3ccccc3)C(C)C)c(C)o2)cc1	0	37	0	0
CCOC1=C2[C@@H](CN(S(=O)(=O)c3ccc(C)cc3)[C@H]2c2cccc3ccccc23)[C@H]2C(=O)NC(=O)[C@H]2C1	-	-	0	-
Cn1cnc([N+](=O)[O-])c1NC(C)(C)C	0	0	29	0
CN(C)CCCN(C(=O)c1ccc(S(=O)(=O)N(C)Cc2ccccc2)cc1)c1nc2cc3c(cc2s1)OCO3	0	0	0	0
O=C(COC(=O)c1cc(-c2cccs2)nc2ccccc12)NCc1ccco1	62.5	0	0	0
CCn1c(SCC(=O)Nc2nccs2)nnc1-c1ccc(C)cc1	0	0	0	0
CCCN1Cc2cccc(C(=O)Nc3ccc4c(c3)OCO4)c2C1=O	0	0	0	0
CC(C)c1ccccc1NC(=O)c1cnccn1	0	0	59	0
Cc1c(CCC(=O)O)c(=O)oc2c(C)c3occ(-c4ccc(Cl)cc4)c3cc12	-	0	0	0
N=c1c(C(=O)NCc2ccco2)cc2c(=O)n3ccccc3nc2n1Cc1ccccc1	65	0	0	0
O=S1(=O)NC(C2CC2c2ccccc2)CCO1 (stereo unspecified)	0	0	23	0
OCCOCCn1c(CCNc2nc(-c3ccc(Cl)cc3)cs2)nc2cc(Cl)c(Cl)cc21	0	-	36	0
CC(C)(C)Cc1c(-c2cccc(Cl)c2)nc2ccc(Br)cn12	-	-	0	-
OC(c1ccc(-c2ccccc2)cc1)c1ncc(-c2cccc(F)c2)[nH]1 (stereo unspecified)	-	-	0	-
SMILES	core dimer inh	FID counter	NRP1-CendR mod	MEX-5 binding
COc1cccc(NC(=S)NNC(=O)Cn2nc([N+](=O)[O-])cc2C)c1	0	0	29.7	0
C[C@H]1CN([C@@H](C)CO)C(=O)CCCn2cc(nn2)CO[C@@H]1CN(C)C(=O)Nc1ccc(C(F)(F)F)cc1	-	-	0	-
Cc1cc(C)nc(Sc2ccc([N+](=O)[O-])cc2[N+](=O)[O-])n1	0	0	0	0
CCN(CC)C(=O)CSC1=N/C(=C/c2ccco2)C(=O)N1c1ccc(OC)c(Cl)c1	51	0	0	0
COc1cc(CNC(=O)c2cc(C(=O)NCc3cc(OC)cc(OC)c3)n(C)n2)cc(OC)c1	-	-	0	-
Cc1nc(NC(=O)c2ccccc2)sc1-c1cc(C(=O)O)nn1Cc1ccccc1	-	-	0	-
OCc1cccc(-c2cnc3c(Nc4cccc(OC(F)(F)C(F)F)c4)nccn23)c1	-	-	0	-
CCCCn1c(SCC(=O)c2ccc(OC)cc2OC)nc2cc(S(N)(=O)=O)ccc21	79	0	0	0

Source: PubChem
